Drawing on ChEMBL document CHEMBL1143260, “Substrate specificity and screening of the integral membrane protease Pla” (Bioorg Med Chem Lett, 2008), this text covers Activity for eight compounds.

The source made the active and inactive calls. The rule behind the calls is not given here. Residues, ends and D or L forms follow the SMILES beside them. *: point of attachment. X1 = CN(C)c1ccc(/N=N/c2ccc(C(=O)*)cc2)cc1; EDANS = O=S(=O)(O)c1cccc2c(NCCN*)cccc12

The target in experiment [1] is Tissue-type plasminogen activator (Homo sapiens) (UniProt P00750). As to the kind of experiment: Hydrolysis activity of plasminogen activator by LC-MS analysis. A digest of the protocol: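 Peptides were incubated with Pla, and the reaction mixtures were analysed by LC-MS. Cleavage was assigned from product retention time and mass, for example a DABCYL-Arg-OH fragment.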

The target is the same in experiment [2]. As to the kind of experiment: Inhibition of recombinant plasminogen activator assessed as conversion of plasminogen to plasmin in fibrinolytic assay. In short, it runs like this: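 Fibrin plate functional assay: purified Pla was pre-incubated with the peptide, dissolved in DMSO or water and tested in 2-fold dilutions. Samples were spotted onto an opalescent fibrin film containing plasminogen. No-peptide spots served as controls.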

Experiment [3] concerns the target T1, Plasminogen activator (Yersinia pestis) (UniProt P17811).
T1 sequence (whole entry): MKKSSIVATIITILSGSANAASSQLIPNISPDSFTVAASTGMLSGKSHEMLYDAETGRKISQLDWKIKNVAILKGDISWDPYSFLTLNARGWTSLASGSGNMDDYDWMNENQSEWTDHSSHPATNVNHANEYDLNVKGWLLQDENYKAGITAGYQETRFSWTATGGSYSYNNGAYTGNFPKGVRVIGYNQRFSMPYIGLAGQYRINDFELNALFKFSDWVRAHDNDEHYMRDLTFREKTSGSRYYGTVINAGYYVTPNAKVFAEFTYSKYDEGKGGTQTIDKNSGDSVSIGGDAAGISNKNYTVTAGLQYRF
As to the kind of experiment: Inhibition of plasminogen activator in Yersinia pestis assessed as conversion of plasminogen to plasmin in fibrinolytic assay. A digest of the protocol: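 Fibrin plate assay. Purified recombinant Pla was pre-incubated with the peptide in 2-fold dilutions (dissolved in DMSO or water), then spotted onto an opalescent fibrin film. Pla converts plasminogen to plasmin, and fibrinolysis appears as a clear spot. Inhibition was judged against spots with no peptide added.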

In experiment [4] the target is Tissue-type plasminogen activator (Homo sapiens) (UniProt P00750). The experiment is described as follows: Inhibition of purified recombinant plasminogen activator by fluorometric assay.
The target of experiment [5] is Urokinase-type plasminogen activator (Homo sapiens) (UniProt P00749). As to the kind of experiment: Inhibition of urokinase-type plasminogen activator.
For experiment [6], the target named is T1, Plasminogen activator (Yersinia pestis). As to the kind of experiment: Inhibition of plasminogen activator in Yersinia pestis by fluorometric assay.

Tissue-type plasminogen activator (Homo sapiens), sequence (P00750 36-562 limits assumed): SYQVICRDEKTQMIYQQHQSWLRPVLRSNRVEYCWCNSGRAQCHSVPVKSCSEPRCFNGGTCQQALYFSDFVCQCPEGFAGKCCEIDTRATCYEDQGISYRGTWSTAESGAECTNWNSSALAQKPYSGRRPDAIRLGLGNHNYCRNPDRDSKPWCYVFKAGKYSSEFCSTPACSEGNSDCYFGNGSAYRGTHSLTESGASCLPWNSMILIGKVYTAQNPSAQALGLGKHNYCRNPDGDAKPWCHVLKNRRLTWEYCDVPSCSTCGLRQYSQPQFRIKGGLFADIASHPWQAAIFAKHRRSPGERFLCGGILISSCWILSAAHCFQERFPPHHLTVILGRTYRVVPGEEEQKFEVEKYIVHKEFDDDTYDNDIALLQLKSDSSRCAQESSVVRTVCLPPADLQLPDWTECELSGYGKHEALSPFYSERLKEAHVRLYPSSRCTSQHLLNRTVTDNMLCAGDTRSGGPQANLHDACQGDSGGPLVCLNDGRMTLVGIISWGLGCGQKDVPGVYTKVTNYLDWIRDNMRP

Regarding `CC[C@H](C)[C@H](NC(=O)[C@H](CCCNC(=N)N)NC(=O)[C@H](CCCNC(=N)N)NC(=O)c1ccc(/N=N/c2ccc(N(C)C)cc2)cc1)C(=O)NCCNc1cccc2c(S(=O)(=O)O)cccc12`, the outcome in experiment [1] and in experiment [2] was Active.
Regarding `CC[C@H](C)[C@H](NC(=O)[C@H](CCCNC(=N)N)NC(=O)[C@H](CCCNC(=N)N)NC(=O)c1ccc(/N=N/c2ccc(N(C)C)cc2)cc1)C(=O)O`, the result in experiment [1] was Active. In addition, the result in experiment [2] was inactive.
In the same order, the values of `CN(C)c1ccc(/N=N/c2ccc(C(=O)N[C@@H](CCCNC(=N)N)C(=O)N[C@@H](CCCNC(=N)N)C(=O)O)cc2)cc1` are “inactive” and “inactive”.
In the same order, the values of `CC[C@H](C)[C@H](NC(=O)[C@H](CCCNC(=N)N)NC(=O)[C@H](CCCNC(=N)N)NC(=O)c1ccc(/N=N/c2ccc(N(C)C)cc2)cc1)C(=O)N[C@@H](CC(=O)O)C(=O)NCCNc1cccc2c(S(=O)(=O)O)cccc12` (X1-RRID-{EDANS}) are “Active” and “Active”.
In the same order, the values of `CC[C@H](C)[C@H](NC(=O)[C@H](CCCNC(=N)N)NC(=O)[C@H](CCCNC(=N)N)NC(=O)c1ccc(/N=N/c2ccc(N(C)C)cc2)cc1)C(=O)N[C@@H](CC(N)=O)C(=O)O` (X1-RRIN-OH) are “Active” and “inactive”.
As to `CC[C@H](C)[C@H](NC(=O)[C@H](CCCNC(=N)N)NC(=O)[C@H](CCCNC(=N)N)NC(=O)c1ccc(/N=N/c2ccc(N(C)C)cc2)cc1)C(=O)N[C@@H](CC(N)=O)C(=O)N[C@@H](CCCNC(=N)N)C(=O)O` (X1-RRINR-OH), the result in experiment [1] was Active. In addition, the result in experiment [2] was inactive.
For `CC[C@H](C)[C@H](NC(=O)[C@H](CCCNC(=N)N)NC(=O)[C@H](CCCNC(=N)N)NC(=O)c1ccc(/N=N/c2ccc(N(C)C)cc2)cc1)C(=O)N[C@@H](CC(N)=O)C(=O)N[C@@H](CCCNC(=N)N)C(=O)N[C@@H](CCC(=O)NCCNc1cccc2c(S(=O)(=O)O)cccc12)C(N)=O` (X1-RRINRE(EDANS)-NH2), the outcome in experiment [1], in experiment [3], in experiment [2], in experiment [4] and in experiment [6] was Active. Further, the result in experiment [5] was inactive.
With `CC[C@H](C)[C@H](NC(=O)[C@H](CCCNC(=N)N)NC(=O)[C@H](CCCNC(=N)N)NC(=O)c1ccc(/N=N/c2ccc(N(C)C)cc2)cc1)C(=O)N[C@@H](CC(N)=O)C(=O)N[C@@H](CCCNC(=N)N)C(=O)N[C@@H](CCC(=O)O)C(=O)NCCNc1cccc2c(S(=O)(=O)O)cccc12` (X1-RRINRE-{EDANS}), the result in experiment [1] and in experiment [2] was Active.
